Dynein cargo inh: dynein cargo transport inhibition. 3617.4 mouse cells, GR-EGFP nuclear translocation imaging; test concentration mostly 20 µM; stimulated with dexamethasone, 1 µM; stronger effect = lower value. z-score, hits read low. 0.47% of 220,000 active;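 active = plate z-score of nuclear minus cytoplasmic receptor signal below a set negative limit, without overly bright fluorescence or cell loss, cut at about -3.5 in these data, passing the limit was not always enough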;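 note: z-score of nuclear minus cytoplasmic ring GR-EGFP intensity difference per well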
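Buffer or medium: tet-free, stripped-serum medium; reagent: dexamethasone at 1.0 µM final, 30 min; incubation: 48 h induction, 1 h compound, 30 min dex at 37 °C; measured by: formaldehyde fixation, Hoechst nuclear stain, 10x automated fluorescence imaging; read-out: nuclear-to-cytoplasmic GR-EGFP distribution per well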
CHOP UPR activ: activators of apoptotic arm of unfolded protein response (CHOP); CHO-CHOP luciferase reporter, UPR activation, luminescence; percent of tunicamycin response over DMSO baseline; activation, % at 10 µM; 0.34% of 330,000 active;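 active = at 10 µM dose, activation of 40% or more, normalized to positive control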;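 note: 100% = tunicamycin at 10 µg/mL and 0% = DMSO alone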
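Test system: CHO CHOP reporter cells. Input: 500 CHO-CHOP cells per well. Medium: F12 with 10% FBS. Technique: luciferase luminescence. Measure: percent activation relative to tunicamycin control. Dosing: 10 µM compound, 0.5% DMSO. Timing: 16-18 h cell attachment, then 6 h compound exposure, 37 °C.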
MDM2 E3 inh: blocks human Mdm2 ubiquitin ligase activity | cell-based MDM2 ubiquitination luciferase reporter, 2 h; 0 = plate control, 100 = twice control, blank-subtracted | AID 1230 | signal enhancement, % at 5 µM | 0.11% of 210,000 active;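 active = signal enhancement of 30% or more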;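 note: luminescence tracks abundance of the self-degrading MDM2-luciferase fusion protein; higher signal means inhibition of MDM2 E3 ligase activity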
Target sequence (Q00987 whole entry, looked up, the tested form may be a part): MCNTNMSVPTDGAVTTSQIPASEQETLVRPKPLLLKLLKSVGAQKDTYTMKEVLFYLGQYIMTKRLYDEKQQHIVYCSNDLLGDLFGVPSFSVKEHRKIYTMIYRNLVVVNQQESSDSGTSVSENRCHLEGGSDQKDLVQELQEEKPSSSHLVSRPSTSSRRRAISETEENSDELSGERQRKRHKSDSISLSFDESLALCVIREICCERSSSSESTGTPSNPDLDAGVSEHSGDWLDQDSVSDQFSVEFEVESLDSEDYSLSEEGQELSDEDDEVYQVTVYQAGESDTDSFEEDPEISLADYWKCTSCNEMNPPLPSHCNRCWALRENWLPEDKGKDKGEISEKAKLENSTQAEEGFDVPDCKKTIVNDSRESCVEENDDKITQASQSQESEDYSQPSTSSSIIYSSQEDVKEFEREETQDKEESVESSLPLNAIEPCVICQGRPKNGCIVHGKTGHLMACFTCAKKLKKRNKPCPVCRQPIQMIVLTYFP
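Buffer or medium: Cells held in DMEM | Assay system: Stable mammalian line carrying autodegrading MDM2–luciferase fusion reporter | Quantity: 2000 cells/well | Times: 4 h settle plus 2 h compound, 37 °C | Doses: One concentration, 5 µM, with 0.2% DMSO | Technique: Luminescence with SteadyLite reagent, 15 min at room temperature | Benchmarks: Plate controls and plate blanks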
Mdm2-MdmX inh: human Mdm2/MdmX binding inhibition; O15151+Q00987; SaOS-2 split-luciferase Mdm2/MdmX complementation, luminescence; inhibition, % at 8 µM; 3% of 330,000 active;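 active = inhibition of at least 50% at 8 µM in the primary screen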
XBP1 UPR activ: adaptive UPR (XBP1) activation. CHO-XBP1 luciferase reporter, IRE1-XBP1 UPR activation, luminescence; percent of tunicamycin response, DMSO as zero. activation, % at 20 µM. 0.33% of 330,000 active;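 active = versus positive control, 20 µM dose yields 30% or more activation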;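 note: 100% = tunicamycin at 10 µg/mL and 0% = DMSO only wells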
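Material: CHO cell line with stable XBP1 luciferase reporter; schedule: 16-18 h cell attachment at 37 °C, then 6 h compound exposure; signal: glow luminescence from Steady-Glo reagent; medium: serum-containing F12 medium, 10% FBS; benchmarks: tunicamycin 10 µg/mL and vehicle-only wells; read-out: percent activation relative to tunicamycin reference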
B2AR ag: agonists of human beta-2 adrenergic receptor inducing internalization; Am2.2-beta2AR cells, FAP receptor internalization, flow cytometry; P07550; 0.43% of 340,000 active; response, % (no concentration beside the values);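 active = response above a set limit, near 3 SD of response in nonfluorescent compounds, cut at about 42% in these data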
Dynein inh conf: dynein cargo transport inhibition, confirmation; AID 463116; 3617.4 GR-EGFP nuclear translocation imaging, dexamethasone-induced; shares compounds with Dynein cargo inh; 69% of 1,000 active; calls only at 20 µM;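 active = inhibition of receptor movement into the nucleus at or above a set limit in both runs, with normal cell brightness and cell count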;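 note: dexamethasone at 1 µM final in well for 30 min; nuclear minus cytoplasmic GR-EGFP mean intensity difference in channel 2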
CHOP UPR conf: confirmation of apoptotic unfolded protein response (CHOP) activators | shares compounds with CHOP UPR activ | CHO-CHOP cells, CHOP-luciferase reporter luminescence; percent of tunicamycin response, DMSO as zero | activation, % at 10 µM | 64% of 1,000 active; in the data active = activation above about 33%;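 note: 0% = DMSO wells and 100% = tunicamycin 10 µg/mL wells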
Mdm2-MdmX conf: human Mdm2/MdmX binding inhibition, confirmed; 55% of 10,000 active; inhibition, % at 8 µM; luminescent assay; AID 489028; shares compounds with Mdm2-MdmX inh; in the data active = inhibition above about 40%
Full FLuc ctr: full-length luciferase inhibition in Mdm2/MdmX counter-screen. shares compounds with Mdm2-MdmX inh. SaOS-2 full-length luciferase counterscreen, luminescence. 77% of 6,200 active. inhibition, % at 8 µM;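 active = mean inhibition at 8 µM reaching about 37%, which flags the compound as non-specific, limit read from the data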;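 note: p53-null SaOS-2 cells with luciferase driven by a doxycycline-inducible promoter; compound on cells about two nights before reading with doxycycline added after day one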
Starred values were filed as active, the others as inactive; i = inactive; ? = inconclusive; . = no result shown; + = active, no number. A selection: hits, their analogues and other compounds. The true share with any hit is near 3.7%.

SMILES	Dynein cargo inh	CHOP UPR activ	MDM2 E3 inh	Mdm2-MdmX inh	XBP1 UPR activ	B2AR ag	Dynein inh conf	Mdm2-MdmX conf	Full FLuc ctr	others
COc1ccc(-n2nc(C(=O)c3cccs3)cc(-c3nc4ccccc4[nH]3)c2=N)cc1	-5.9	5	-45	98*	-2	34	i	49*	31
CCOC(=O)C1CCN(C(=O)CSc2nc3ncccc3[nH]2)CC1	.	4	.	22	-2	-2	.	.	.
Cc1cc(N2CCOCC2)nc(NCc2ccccc2)n1	-0.69	3	-4	23	-3	-27	.	.	.
O=C1/C(=C/c2ccc(N3CCOCC3)o2)SC(=Nc2ccccc2)N1CCc1c[nH]c2ccccc12	-7	110*	19	100*	-10	i	+	98*	4	CHOP UPR conf=36*
COc1ccccc1-[n+]1c(C)cc(/C=C2\Sc3ccccc3N2C)cc1C	-5	13	.	82*	2	i	+	89*	59*
CCOC(=O)c1c(NC(=S)N2CCOCC2)sc2c1CCN(C(=O)OCC)C2	-4.7*	10	-9	51*	21	2	+	0	.
O=C(c1nnsc1S(=O)(=O)c1ccc(Cl)cc1)N1CCOCC1	-6*	28	-18	95*	-6	24	+	68*	19
CCN1C/C(=C/c2ccc(OC)c(O)c2)C(=O)/C(=C/c2ccc(OC)c(O)c2)C1	-6.3*	38	50*	100*	-8	5	?	100*	41*
Cc1cccc(Cn2ncc(Cl)c(Cl)c2=O)c1	-4.3*	19	-15	100*	4	33	+	84*	51*
COc1cc(/C=C(/C(=O)c2cccs2)c2nc3ccccc3[nH]2)cc(OC)c1O	-4.6*	126*	-13	91*	8	2	+	91*	62*	CHOP UPR conf=161*
CCCSc1nsc(NC(=O)C(c2ccccc2)c2ccccc2)n1	-0.14	-1	-1	40	0	35	.	.	.
O=C(COC(=O)c1ccccc1NCCO)NNC(=O)c1cccs1	.	0	.	3	1	-10	.	.	.
CCC1=Nc2cc(C(=O)NCCCOC)ccc2Sc2ccccc21	0.23	0	-4	48	5	25	.	.	.
Cc1cccc(C(=O)N[C@H](C(=O)Nc2nnc(C3CC3)s2)C(C)C)c1	1.6	-1	-1	-5	-1	2	.	.	.
O=C(CSc1ccccn1)Nc1nonc1[N+](=O)[O-]	.	85*	.	95*	-6	6	.	80*	29	CHOP UPR conf=42*
CC(=O)NC(c1ccc(C(C)C)cc1)c1c(O)ccc2ccccc12 (stereo unspecified)	.	-1	.	-5	-3	-7	.	.	.
O=C(/C(=C/c1ccc(Cl)cc1)c1nc2ccccc2[nH]1)c1ccccc1	-4.7*	211*	-1	100*	0	40	+	99*	51*	CHOP UPR conf=158*
O=C(/C=C/Sc1ccccc1)c1ccccc1	-3.6*	79*	-13	52*	-3	38	+	-15	.	CHOP UPR conf=99*
